Data on four compounds can be found in ChEMBL document CHEMBL1151165, “Characterization of the preferred stereochemistry for the neuropharmacologic actions of antillatoxin” (J Nat Prod, 2004).

Data set [1] in a line: Cytotoxicity against mouse Neuro2a cells. The class given is cell-based, N2a. To be noted: read-out: LD50 (the source's name).
Data set [2] in a line: Increase in cytoplasmic calcium influx in Sprague-Dawley rat CGN cells by FLIPR. The class given is cell-based. An outline of the steps:
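Cytoplasmic Ca2+ in cerebellar granule cells was followed by fluo-3 fluorescence, with basal fluorescence (about 4000 units) subtracted. The response is the integrated fluorescence area under the curve, plotted against compound concentration.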

The nature of data set [3]: Cytotoxicity in Sprague-Dawley rat CGN cells assessed as LDH release after 2 hrs. The class given is cell-based. An outline of the steps:
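Rat cerebellar granule cells, 11-13 days in culture, exposed 2 h to the compound across a concentration range. LDH efflux into the culture medium was measured, and pEC50 was taken from concentration-response curves. Two separate experiments, each in triplicate, mean ± SEM.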

Another data set relates to Carassius auratus. Description: Ichthyotoxicity against Carassius auratus. The following applies: in vivo. The class given is organism-based.
Data set [4] can be described thus: Increase in extracellular acidification rate in Sprague-Dawley rat CGN cells by cytosensor microphysiometer. The class given is cell-based. An outline of the steps: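 Cerebellar granule neurons were cultured on porous polycarbonate membranes, and extracellular acidification rate was monitored by microphysiometry over a range of concentrations. Peak acidification rate is expressed as percent of basal proton efflux. Two separate experiments, each in duplicate, mean ± SEM.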

Data set [5] is described as follows: Cytotoxicity in Sprague-Dawley rat CGN cells assessed as LDH release at 100 nM after 2 hrs in presence of 1 uM tetrodotoxin. The following applies: 0.1 µM. The class given is cell-based.
Data set [6] is described as follows: Increase in extracellular acidification rate in Sprague-Dawley rat CGN cells at 100 nM by cytosensor microphysiometer. The class given is cell-based. The following applies: 0.1 µM.
Data set [7] in a line: Cytotoxicity in Sprague-Dawley rat CGN cells assessed as LDH release after 2 hrs in presence of 1 uM tetrodotoxin. The class given is cell-based.

With `C=C1CC(=O)N[C@@H](C)C(=O)N(C)[C@@H](C(C)C)C(=O)NCC(=O)O[C@H](/C(C)=C/C(C)=C/C(C)(C)C)[C@H]1C`, in data set [1], the CC50 is 10 µM. In addition, the Activity result in data set [2] is “Dose-dependent effect and tde”.
For `C=C1CC(=O)N[C@@H](C)C(=O)N(C)[C@@H](C(C)C)C(=O)NCC(=O)O[C@@H](/C(C)=C/C(C)=C/C(C)(C)C)[C@H]1C`, the CC50 in data set [1] was found to be 5 µM. The Activity result in data set [2] was “Dose-dependent effect and tde”.
On to `C=C1CC(=O)N[C@@H](C)C(=O)N(C)[C@@H](C(C)C)C(=O)NCC(=O)O[C@H](/C(C)=C/C(C)=C/C(C)(C)C)[C@@H]1C`, for which the CC50 in data set [1] was 10 µM. Also, the EC50 in data set [3] (read-out: EC50) turned out to be 8.1 µM. For the same compound, the Activity result in the data set on Carassius auratus was “Non-toxic”; in data set [2], “Dose-dependent effect and tde”; in data set [4], 5 µM.
As to `C=C1CC(=O)N[C@@H](C)C(=O)N(C)[C@@H](C(C)C)C(=O)NCC(=O)O[C@@H](/C(C)=C/C(C)=C/C(C)(C)C)[C@@H]1C` [ANTILLATOXIN], in data set [1], the CC50 came to 0.18 µM. The EC50 in data set [3] (read-out: EC50) was 0.042 µM; in data set [3] (read-out: pEC50 (converted)), 0.0457 µM. The Activity in the data set with Carassius auratus was 0.1 µM; in data set [5], “Non-toxic”; in data set [2], “Dose-dependent effect and tde”; in data set [4] it was 0.041 µM; in data set [6], 300%; in data set [7] it was “Non-toxic”.
